MPTP block: mitochondrial permeability transition pore inhibitors, primary screen, biochemical, isolated mouse mitochondria, absorbance; Ca2+ swelling absorbance, 30 min; inhibition, % at 10 µM; 360,000 tested, 1.4% active;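 active = inhibition of 50% or more, scaled per plate between neutral and stimulator controls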
aDG glyco act: activators of alpha-DG glycosylation, primary screen, uHTS, Pro5-aDG cells, AlphaScreen. AID 624168, 2012. activation, % at 10 µM. 360,000 tested, 0.22% active. alpha-DG glycosylation AlphaScreen (IIH6); 0% Pro5, 100% B10-LARGE cell signal;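 active = activation of at least 8% versus controls, or a plate z-score of at least 8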;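 note: Pro5 are CHO cells carrying HIG-tagged alpha-DG that lacks glycosylation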
ADAM17 inh: ADAM17 inhibitors, primary screen, biochemical, QFRET | Disintegrin and metalloproteinase domain-containing protein 17 (Homo sapiens), P78536 | 370,000 tested, 0.83% active | recombinant ADAM17, EDANS/DABCYL FRET peptide cleavage | inhibition, % at 6.95 µM | AID 720648, 2013;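 active = inhibition above the mean of compounds lying between control limits plus 3 SD, set per campaign, cut at about 8.5% in these data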
ADAM10 inh: human ADAM10 inhibitors, primary screen, biochemical, QFRET, HTS. recombinant ADAM10, EDANS/DABCYL FRET peptide cleavage, 3 h. inhibition, % at 7 µM. 370,000 tested, 0.62% active. AID 720582, 2013;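 active = inhibition above a per-campaign cutoff equal to the mean of compounds falling between control-based bounds plus 3 SD, cut at about 20% in these data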
Target sequence (O14672 214-748 limits assumed): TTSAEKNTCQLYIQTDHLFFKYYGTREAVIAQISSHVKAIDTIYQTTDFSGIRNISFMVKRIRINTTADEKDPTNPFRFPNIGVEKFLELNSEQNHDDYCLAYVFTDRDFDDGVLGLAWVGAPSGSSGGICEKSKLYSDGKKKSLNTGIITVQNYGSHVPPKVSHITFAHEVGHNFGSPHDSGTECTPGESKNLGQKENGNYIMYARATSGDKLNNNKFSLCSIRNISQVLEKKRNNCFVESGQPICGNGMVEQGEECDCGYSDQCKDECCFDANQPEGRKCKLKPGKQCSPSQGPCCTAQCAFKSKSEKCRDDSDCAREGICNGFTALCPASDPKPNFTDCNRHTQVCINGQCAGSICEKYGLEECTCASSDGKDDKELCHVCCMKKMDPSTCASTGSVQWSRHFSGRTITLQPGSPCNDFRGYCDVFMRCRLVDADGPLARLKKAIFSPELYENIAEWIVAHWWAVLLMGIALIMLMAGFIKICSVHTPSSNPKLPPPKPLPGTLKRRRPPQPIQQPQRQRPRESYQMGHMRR
Hep lipid drop: inhibitors of hepatocyte lipid droplet formation, primary screen, imaging, high-throughput imaging, BODIPY stain; AML12 mouse hepatocytes, oleate lipid droplets; inhibition, % at 6.5 µM; 240,000 tested, 0.4% active; AID 1656, 2009;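 active = lipid droplet intensity inhibited by at least 50%, with more than 500 cells counted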
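Technique: fluorescence imaging, 20x objective, two fields per well / Assay system: AML12 hepatocytes (mouse) / Measure: % inhibition of lipid droplet signal / Doses: 6.5 µM single-point dosing / Incubation: overnight exposure / Reagent: 100 µM oleic acid challenge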
V-ATPase pH: regulators of yeast V-ATPase proton pumping, primary screen, pHLuorin cytosolic pH fluorescence | AID 504577, 2011 | 350,000 tested, 0.37% active | response, % at 10 µM | S. cerevisiae; in the data active = response mostly above about 7.3%, no sharp cut-off; inactive = mostly below about 5.4%; note: actives read high
ADAM10 counter: ADAM10 inhibitors, counter-screen for ADAM17 exosite inhibitor project, biochemical, FRET, human ADAM10; inhibition, % at 6.95 µM; shares compounds with ADAM17 inh; AID 743256, 2014; 2,900 tested, 47% active; recombinant ADAM10, EDANS/DABCYL FRET peptide cleavage, 3 h;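 active = mean inhibition over the triplicate runs exceeds the activity threshold set in the earlier primary screen, cut at about 20% in these data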
ADAM17 confirm: ADAM17 inhibitors, hit retest, confirmation, biochemical, QFRET peptide cleavage; AID 743257, 2014; recombinant ADAM17, EDANS/DABCYL QFRET peptide cleavage; 2,900 tested, 65% active; inhibition, % at 6.95 µM; shares compounds with ADAM17 inh;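 active = mean inhibition across replicates above the hit cutoff set in the primary screen, cut at about 8.5% in these data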
Numbers stand for hits; . = inactive; / = no result shown. An excerpt weighted towards active compounds, which were near 3.1% of everything screened.

SMILES | MPTP block | aDG glyco act | ADAM17 inh | ADAM10 inh | Hep lipid drop | V-ATPase pH | ADAM10 counter | ADAM17 confirm
Cc1ccc2ccccc2c1C(O)c1ncc(-c2cccc(C(F)(F)F)c2)[nH]1 (stereo unspecified) | . | . | 12 | . | / | / | 26 | 15
O=C(c1cc(-c2ccccc2)nc2ccccc12)N1CCOCC1 | . | . | . | . | / | . | / | /
Cc1ccc(NC(=O)C(=O)NCc2ccc(/C=C(/C#N)C(=O)NCc3cccnc3)o2)cc1 | . | . | . | . | / | . | / | /
OC(COc1ccc(OCc2ccccc2)cc1)CN1CCOCC1 (stereo unspecified) | . | . | 10.5 | . | . | . | . | .
COc1ccc(CSc2nnc(SCC(=O)Nc3ccc4c(c3)OCO4)s2)cc1 | / | / | . | . | / | / | / | /
CS(=O)(=O)c1ccc(C(=O)Nc2cccc(-c3nc4ccccc4[nH]3)c2)cc1 | . | . | 9.2 | . | . | . | . | .
CN(C(=O)c1ccccc1OCC(=O)Nc1ccc(Br)cc1)c1ccccc1 | / | / | . | . | / | / | / | /
O=c1ccc(-c2ccccc2)nn1Cc1ccc(Cl)cc1 | . | . | . | . | / | . | / | /
CCOC(=O)[C@]12CCCCC/C=C\1N(CCc1ccc(Cl)cc1)C(=O)[C@H]2CC(=O)NCc1ccc(C)o1 | / | / | 9.4 | . | / | / | . | .
CCCn1c(C)cc(C(=O)COC(=O)c2cc(S(=O)(=O)NCC(C)C)c(Cl)cc2Cl)c1C | . | . | 10.4 | . | . | . | 20.1 | 9.7
O=C(CN1CCN(c2nc(-c3ccccc3)cs2)CC1)Nc1ccc(Cl)c(Cl)c1 | / | / | 8.8 | . | / | / | . | 11.8
COCCCNC(=O)c1ccc(Cn2c(=O)c3ccccc3n(Cc3ccc(Br)cc3)c2=O)cc1 | / | / | . | . | / | / | / | /
Cc1cc(/C=C2\NC(=S)N(C)C2=O)ccc1N1CCCC1 | . | . | 8.9 | . | . | . | . | .
Cc1ccc(S(=O)(=O)N2[C@@H](c3cccc(Cl)c3)C(C(=O)O)=CC[C@H]2c2ccc(C(C)C)cc2)cc1 | . | . | 9.0 | . | / | . | 26 | 14
Cc1cc(Cl)ccc1C(O)c1ncc(-c2cccc(C(F)(F)F)c2)[nH]1 (stereo unspecified) | . | . | 9.2 | . | / | / | 40 | 18
O=C(NNC1=C(C(=O)C(F)(F)F)CCC1)c1cccc(Cl)c1 | . | . | . | . | . | . | / | /
O=C(/C=C/c1ccc(N2CCCCC2)c([N+](=O)[O-])c1)c1ccc(O)cc1 | . | . | 9.4 | . | / | . | 26 | 14
O=C(NNC(=O)c1csc(-c2ccccc2)n1)c1ccccc1 | . | . | 8.8 | . | / | / | . | .
COCCCNC(=O)C[C@H]1C[C@@]2(C(=O)OC)C(=C[C@H](COCc3ccccc3)O[C@@H]2C)N(CCc2ccc(OC)c(OC)c2)C1=O | / | / | . | . | / | / | / | /
COc1ccccc1NC(=O)c1c([N+](=O)[O-])c(C(C)(C)C)nn1C | . | . | 8.6 | . | . | . | . | .
Cc1ccc(-c2nnc3n2N=C(c2ccc(-c4ccccc4)cc2)CS3)cc1 | / | / | . | . | / | / | / | /
CCN(c1cccc(C)c1)S(=O)(=O)c1ccc2c(c1)CCN2C(C)=O | . | . | . | . | / | . | / | /
